Here are results for 15 compounds from ChEMBL document CHEMBL3407352, “Identification of anthranilamide derivatives as potential factor Xa inhibitors: drug design, synthesis and biological evaluation” (Eur J Med Chem, 2015).

SMILES strings stand for the structures.

Test system in the first test: not listed separately
The test is described as follows: Anticoagulant activity in plasma (unknown origin) assessed as concentration required to double the time for fibrin formation. The class given is functional. The procedure, abridged:
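Clotting times in plasma on automatic coagulometer per manufacturer's instructions; increasing inhibitor concentrations or solvent added to plasma, incubated 3 min at 37 °C, clotting times compared with appropriate control plasma.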
On to `COc1ccc(NC(=O)c2ccc(Cl)cc2)c(C(=O)Nc2ccc(N3CCCCC3=O)cc2)c1`, for which the Activity was 8.7 µM.
Same read-out and setting: under `COc1ccc(NC(=O)c2ccc(C(=N)N(C)C)cc2)c(C(=O)Nc2ccc(Cl)cn2)c1` [BETRIXABAN] stands 2.4 µM.

The next test concerns the target Prothrombin (Homo sapiens, UniProt P00734). The test is described as follows: Inhibition of human thrombin using acromogenic substrate S-2238 preincubated for 30 mins before substrate addition measured after 20 mins by spectrophotometry. The procedure, abridged: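 Compounds prepared at 10 mM, serially diluted to twelve concentrations in 50 mM Tris-Cl, 100 mM NaCl, 0.1% BSA, pH 7.4; mixed with enzyme (final: human fXa 0.003 U/mL; human thrombin 0.125 U/mL), incubated 30 min at 37 °C. Reaction started with chromogenic substrate (fXa: S-2222; thrombin: S-2238), monitored continuously 20 min at 405 nm; IC50 from mean of duplicates.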
The IC50 is the point on the concentration scale where inhibition reaches its midpoint. `COc1ccc(NC(=O)c2ccc(Cl)cc2)c(C(=O)Nc2ccc(N3CCCCC3=O)cc2)c1` displayed an IC50 of 48000 nM.
On the same count and under the same terms, under `COc1ccc(NC(=O)c2ccc(C(=N)N(C)C)cc2)c(C(=O)Nc2ccc(Cl)cn2)c1` [BETRIXABAN] stands 18000 nM.

A further test deals with Coagulation factor X (Homo sapiens, UniProt P00742). The test is described as follows: Inhibition of human factor 10a using acromogenic substrate S-2222 preincubated for 30 mins before substrate addition measured after 20 mins by spectrophotometry.
Coagulation factor X, sequence (P00742 41-179 limits assumed): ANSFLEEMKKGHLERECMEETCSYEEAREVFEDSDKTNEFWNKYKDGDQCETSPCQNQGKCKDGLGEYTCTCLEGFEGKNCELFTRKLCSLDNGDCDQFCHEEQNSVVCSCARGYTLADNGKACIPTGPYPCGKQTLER
Coagulation factor X, sequence (P00742 235-488 limits assumed): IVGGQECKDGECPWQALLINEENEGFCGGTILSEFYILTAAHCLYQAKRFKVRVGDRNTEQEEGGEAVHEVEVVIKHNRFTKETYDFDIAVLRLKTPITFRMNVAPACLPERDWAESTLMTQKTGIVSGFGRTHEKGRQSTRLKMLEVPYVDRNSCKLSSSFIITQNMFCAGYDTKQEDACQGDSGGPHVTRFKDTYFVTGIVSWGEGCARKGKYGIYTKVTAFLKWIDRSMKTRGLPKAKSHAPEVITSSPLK
`CN1CCC2N=C(C(=O)N[C@@H]3CCCC[C@@H]3CNC(=O)c3ccc(Cl)s3)SC2C1` (stereo partly drawn) returned an IC50 of 27 nM.
As a reminder, the Ki is a measure of affinity in units of concentration, obtained from inhibition or displacement. Higher therefore signals a looser hold on the target. Consider `C[C@@H](C(=O)N1CCOCC1)N1CC[C@H](NS(=O)(=O)C2=Nc3ccc(Cl)cc3C2)C1=O`, for which the Ki came to 90 nM.
`COc1ccc(NC(=O)C(=O)Nc2ccc(Cl)cn2)c(C(=O)Nc2ccc(N3CCOCC3=O)cc2)c1` had an IC50 of 298 nM.
The same measure, in the same setting: under `COc1ccc(NC(=O)C(=O)Nc2ccccc2)c(C(=O)Nc2ccc(N3CCOCC3=O)cc2)c1` stands 1120 nM; under `COc1ccc(NC(=O)C(=O)Nc2ccccc2Cl)c(C(=O)Nc2ccc(N3CCOCC3=O)cc2)c1`, 798 nM.
Still for that read-out and setting: in the case of `COc1ccc(NC(=O)C(=O)Nc2cccc(Cl)c2)c(C(=O)Nc2ccc(N3CCOCC3=O)cc2)c1` it was 621 nM.
With `COc1ccc(NC(=O)C(=O)Nc2ccc(Cl)cc2)c(C(=O)Nc2ccc(N3CCOCC3=O)cc2)c1`, the 50% inhibitory concentration (IC50) turned out to be 452 nM.
On the same count and under the same terms, under `COc1ccc(NC(=O)C(=O)Nc2ccc(F)cc2)c(C(=O)Nc2ccc(N3CCOCC3=O)cc2)c1` stands 678 nM.
Same read-out and setting: in the case of `COc1ccc(NC(=O)C(=O)Nc2ccccc2OC)c(C(=O)Nc2ccc(N3CCOCC3=O)cc2)c1` it was 828 nM; in that of `COc1ccc(NC(=O)C(=O)Nc2ccc(OC)cc2C(=O)Nc2ccc(N3CCOCC3=O)cc2)cc1`, 612 nM.
As to `COc1ccc(NC(=O)c2ccccc2)c(C(=O)Nc2ccc(N3CCCCC3=O)cc2)c1`, the IC50 was found to be 521 nM.
On the same count and under the same terms, under `COc1ccc(NC(=O)c2ccc(Cl)cc2)c(C(=O)Nc2ccc(N3CCCCC3=O)cc2)c1` stands 23 nM; under `COc1ccc(NC(=O)c2cccc(Cl)c2)c(C(=O)Nc2ccc(N3CCCCC3=O)cc2)c1`, 183 nM; under `COc1cccc(C(=O)Nc2ccc(OC)cc2C(=O)Nc2ccc(N3CCCCC3=O)cc2)c1`, 378 nM.
